{"source": "paper PMC9894536", "about": "(Biomaterials science, 2023)", "key": {"[1]": {"test": "Free TFV release / prodrug stability with or without dithiothreitol", "type": "physicochemical", "details": "100 μM in 1x PBS, 10 mM DTT, 37 °C; for TFV released by 24 hours with DTT: RP-HPLC and ESI MS"}, "[2]": {"test": "Instantaneous gelation on injection into PBS", "type": "physicochemical", "details": "10 mM solution assembled with 10 mM Nile red, injected into 10x PBS"}, "[3]": {"type": "physicochemical", "details": "addition of PBS (final 1x PBS) to 5 mM solution; 10 ul 10x PBS to 100 ul", "in_short": "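Aqueous prodrug solutions, brought to pH 7.4 after purification, were gelled by adding 10× PBS at a 10:1 solution-to-buffer ratio to reach 1× PBS. Gel formation and the critical gelation concentration were judged by a simple vial-inversion test across prodrug concentrations.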"}, "[4]": {"test": "In vitro gel release of TFV-PA from hydrogel depots", "type": "physicochemical", "in_short": "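Hydrogels were made from 5 and 10 mM prodrug solutions and aged at 37 °C under a fixed volume of PBS release medium. Supernatant was collected and replaced at set time points up to day 30 and analysed by analytical RP-HPLC. Release is given as nanomoles and as percent of conjugate in the original gel, mean ± SD, n = 3.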"}, "[5]": {"test": "Critical micellization concentration by Nile red encapsulation assay", "type": "physicochemical", "details": "fluorescence ratio 635 nm vs 660 nm, aqueous, n = 3", "in_short": "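Critical micellization concentration was read on a fluorometer as the concentration where the ratio of fluorescence at 635 nm (encapsulated Nile red) to 660 nm (free Nile red) shifted. Measurements were made in aqueous prodrug solutions, and data are mean ± SD of 3.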"}, "[6]": {"test": "Nanobelt width by negatively stained transmission electron microscopy", "type": "physicochemical", "details": "TEM, 1 mM concentration, mean ± SD, n = 35", "in_short": "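Samples were pH 7.4 aqueous solutions (1 mM shown), negatively stained and imaged by TEM. Nanobelt widths were measured from the images and reported as mean ± SD over 35 measurements.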"}, "[7]": {"system": "HBV", "test": "Anti-HBV efficacy, HBV DNA in supernatant of HepAD38 cells by qPCR", "type": "cell-based", "details": "Hepatitis B virus, HePAD38, 96 h, read-out: IC50, HBV production"}}, "note": "Where a SMILES comes first, the peptide text is derived from it. The star is where a group is joined. X1 = C[C@H](Cn1cnc2c(N)ncnc21)OCP(=O)(O)OCCS*; Palmitoyl = CCCCCCCCCCCCCCCC(=O)*"}
{"smiles": "CCCCCCCCCCCCCCCC(=O)N[C@H](C(=O)N[C@H](C(=O)N[C@@H](CSSCCOP(=O)(O)CO[C@H](C)Cn1cnc2c(N)ncnc21)C(=O)N[C@@H](CCC(=O)O)C(=O)O)C(C)C)C(C)C", "note": "[TFV-PA2] (Palmitoyl-VVC(X1)E-OH; C-terminus assumed)", "values": [{"measurement": "TFV released after 1 hour with DTT", "setting": "[1]; 1 hour, RP-HPLC, n = 3", "result": "more than 90%"}, {"measurement": "TFV released by 24 hours with DTT", "setting": "[1]", "result": "all TFV released"}, {"measurement": "gelation upon injection", "setting": "[2]", "result": "formed gels instantly upon injection"}, {"measurement": "gel formation of 5 mM solution", "setting": "[3]", "result": "weak gel formation"}, {"measurement": "average concentration in the release supernatant, 5 mM gels", "setting": "[4]; 5 mM hydrogel, 37 °C, PBS release medium, RP-HPLC", "result": "361 ± 91", "unit": "µM"}, {"measurement": "percent release on day 14, 5 mM gel", "setting": "[4]; 5 mM hydrogel, 37 °C, PBS release medium, RP-HPLC, day 14, n = 3", "result": 56, "unit": "%"}, {"measurement": "prodrug released on day 14, 5 mM gel", "setting": "[4]; 5 mM hydrogel, 37 °C, PBS release medium, day 14, mean ± SD", "result": "126 ± 7", "unit": "nmol"}, {"measurement": "average concentration in the release supernatant, 10 mM gels", "setting": "[4]; 10 mM hydrogel, 37 °C, PBS release medium, RP-HPLC", "result": "619 ± 268", "unit": "µM"}, {"measurement": "percent release on day 14, 10 mM gel", "setting": "[4]; 10 mM hydrogel, 37 °C, PBS release medium, RP-HPLC, day 14, n = 3", "result": 48, "unit": "%"}, {"measurement": "prodrug released on day 14, 10 mM gel", "setting": "[4]; 10 mM hydrogel, 37 °C, PBS release medium, day 14, mean ± SD", "result": "217 ± 12", "unit": "nmol"}, {"measurement": "initial prodrugs released from hydrogel by day 14", "setting": "[4]; hydrogels aged at 37 °C with PBS release medium, RP-HPLC, day 14", "result": "about 50%"}, {"measurement": "critical micellization concentration (CMC)", "setting": "[5]", "result": 51, "unit": "µM"}, {"measurement": "nanobelt width", "setting": "[6]", "result": "11.8 ± 1.3", "unit": "nm"}]}
{"smiles": "CCCCCCCCCCCCCCCC(=O)N[C@H](C(=O)N[C@H](C(=O)N[C@H](C(=O)N[C@@H](CSSCCOP(=O)(O)CO[C@H](C)Cn1cnc2c(N)ncnc21)C(=O)N[C@@H](CCC(=O)O)C(=O)O)C(C)C)C(C)C)C(C)C", "note": "[TFV-PA3] (Palmitoyl-VVVC(X1)E-OH; C-terminus assumed)", "values": [{"measurement": "TFV released after 4 hours with DTT", "setting": "[1]; 4 hours, RP-HPLC, n = 3", "result": "more than 70%"}, {"measurement": "TFV released by 24 hours with DTT", "setting": "[1]", "result": "all TFV released"}, {"measurement": "gelation upon injection", "setting": "[2]", "result": "formed gels instantly upon injection"}, {"measurement": "gel formation of 5 mM solution", "setting": "[3]", "result": "robust gel formation"}, {"measurement": "percent released on day 30, 5 mM hydrogels", "setting": "[4]; 5 mM hydrogel, 37 °C, PBS release medium, RP-HPLC, day 30, mean ± SD, n = 3", "result": "16.3 ± 1.3", "unit": "%"}, {"measurement": "prodrug released on day 30, 5 mM hydrogels", "setting": "[4]; 5 mM hydrogel, 37 °C, PBS release medium, day 30, mean ± SD", "result": "36.7 ± 3.0", "unit": "nmol"}, {"measurement": "percent released on day 30, 10 mM hydrogels", "setting": "[4]; 10 mM hydrogel, 37 °C, PBS release medium, RP-HPLC, day 30, mean ± SD, n = 3", "result": "6.1 ± 0.5", "unit": "%"}, {"measurement": "average concentration of release supernatant from day 8 onwards, 10 mM gels", "setting": "[4]; 10 mM hydrogel, 37 °C, PBS release medium, day 8 onwards", "result": "13.3 ± 4.2", "unit": "µM"}, {"measurement": "prodrug released on day 30, 10 mM hydrogels", "setting": "[4]; 10 mM hydrogel, 37 °C, PBS release medium, day 30, mean ± SD", "result": "27.3 ± 2.2", "unit": "nmol"}, {"measurement": "initial prodrugs retained in hydrogel on day 30", "setting": "[4]; hydrogels aged at 37 °C with PBS release medium, RP-HPLC, day 30", "result": "more than 80%"}, {"measurement": "critical micellization concentration (CMC)", "setting": "[5]", "result": 8, "unit": "µM"}, {"measurement": "nanobelt width", "setting": "[6]", "result": "18.9 ± 3.0", "unit": "nm"}]}
{"smiles": "C[C@H](Cn1cnc2c(N)ncnc21)OCP(=O)(O)O", "note": "[TFV, tenofovir]", "values": [{"measurement": "IC50", "setting": "[7]", "result": 1100, "unit": "nM"}]}
